Experiments:
[1] = tested on: Apg (acarbose-preferred glucosidase); assay: In vitro reaction of Apg; format: in vitro ADME, Klebsiella grimontii TD1; settings: 10 μM Apg, 1 mM substrate, 37 °C, 2 h
[2] = tested on: Mak1 (microbiome-derived acarbose kinase 1); assay: In vitro reaction of Mak1; format: in vitro ADME, human microbiome; settings: 10 μM Mak1, 0.5 mM substrate, 2 mM ATP, 30 °C, 2 h
Outline: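 Mak1 expressed in E. coli Origami B (DE3) (1 mM IPTG, 16 °C, 18 h) and purified on Ni-NTA. Reactions used 100 mM Tris-HCl pH 7.0, 10 mM MgCl₂, 2 mM ATP, 10 μM Mak1 and 0.5 mM test compound. They ran at 30 °C for 2 h and were stopped with 2 volumes methanol. Control used heat-inactivated Mak1 (95 °C, 30 min). Phosphorylated product detected by LC-MS on an SB-Aq column.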

For `C[C@H]1O[C@H](O[C@H]2[C@H](O)[C@@H](O)[C@@H](O[C@H]3[C@H](O)[C@@H](O)C(O)O[C@@H]3CO)O[C@@H]2CO)[C@H](O)[C@@H](O)[C@@H]1N[C@H]1C=C(CO)[C@@H](O)[C@H](O)[C@H]1O` (some centres unmarked) [Acarbose], the “Hydrolysis by Apg” value [1] was “completely converted” and the “Phosphorylation by Mak1 (detection of phosphorylated product)” value [2] was “catalyzed the conversion of acarbose to O-7-phosphoryl-acarbose”.
